MT stabilize HCS – microtubule stabilization, imaging screen; HeLa tubulin immunostaining HCS, 24 h; share of cells brighter than vehicle mean+2SD; % tubulin-high responders, % at 10 µM; actives 0.83% (n = 200,000);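 active = plate Z-score above 3 for both tubulin-high and condensed-nucleus cell shares, with cell loss under 80%, at 10 µM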;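 note: anti alpha tubulin signal scored within the nucleus-defined area of each cell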
Autophagy HCS – alters autophagy in cells; MEF GFP-LC3 puncta imaging; test concentration mostly 10 µM; calls only at 10 µM (by protocol); actives 0.98% (n = 190,000); AID 463193;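 active = percentage of spot-positive cells more than 3 SD above its plate mean, without a fluorescence outlier flag or 80% toxicity; inconclusive = no clear call, values can overlap the other calls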
b-catenin transl – beta-catenin nuclear translocation modulation; actives 0.3% (n = 190,000); nuclear translocation activity, % at 5 µM; HeLa beta-catenin nuclear translocation, immunofluorescence imaging;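 active = nuclear translocation activity above 50% at 5 µM, with a well cell count of 50 or more; inconclusive = wells under 50 cells across six images, flagged as toxic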;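 note: per-cell ratio of nuclear to cytoplasmic median beta-catenin stain intensity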
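Read-out: Nuclear/cytoplasmic beta-catenin signal ratio, % activation | Assay system: Human HeLa cell line | Times: 24 h compound exposure at 37°C, 5% CO2 | Signal: Fluorescence imaging of beta-catenin antibody stain plus DAPI | Dosing: 5 µM primary, 0.02–20 µM confirmation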
Ins promoter up – MIN6 insulin promoter up-regulation; z-score at 5 µM; actives 0.3% (n = 190,000); MIN6 insulin promoter-GFP reporter, high-content imaging; active compounds read high; AID 1625;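 active = z-score above 3 at 5 µM with at least 500 cells counted in the well; inconclusive = wells under 500 cells, flagged as cytotoxic or low count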
Dynein transport – dynein cargo transport inhibition. 3617.4 mouse cells, GR-EGFP nuclear translocation imaging; test concentration mostly 20 µM; stimulated with dexamethasone, 1 µM; active compounds read low. z-score, hits read low. actives 0.47% (n = 220,000). AID 1381;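 active = plate z-score of nuclear minus cytoplasmic receptor signal below a set negative limit, without overly bright fluorescence or cell loss, cut at about -3.5 in these data, passing the limit was not always enough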;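 note: z-score of nuclear minus cytoplasmic ring GR-EGFP intensity difference per well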
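Buffer or medium – tet-free medium with charcoal-stripped serum · Signal – automated 10x imaging of fixed Hoechst-stained cells · Also added – dexamethasone agonist, 1.0 µM final, for 30 min · Incubation – induction 48 h, compound 1 h, agonist 30 min · Read-out – GR-EGFP nuclear translocation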
Numbers stand for hits; n = inactive; u = inconclusive; x = no result given; + = active, no number. An excerpt weighted towards active compounds, which were near 2.3% of everything screened.

SMILES | MT stabilize HCS | Autophagy HCS | b-catenin transl | Ins promoter up | Dynein transport
Cc1ccc(S(=O)(=O)NCC(=O)NCC(=O)OCC(=O)N2CC(=O)Nc3ccccc32)cc1C | n | n | n | n | n
Cc1cc(/C=C2/C(=O)N(C)C(=S)N2C)ccc1N1CCCC1 | n | + | n | x | n
COC(=O)Nc1ccc(S(=O)(=O)N2CCCc3ccccc32)cc1 | 19.3 | + | n | n | n
COc1ccc2c(C)cc(SCC(=O)N(C)C3CCS(=O)(=O)C3)nc2c1 (centres undefined) | n | + | n | x | n
COc1ccc(-c2[nH]ncc2-c2ccc3c(c2)OCCO3)c(O)c1 | n | n | n | n | n
CCCCN1/C(=C/c2ccc3ccccc3[n+]2CC)Sc2ccccc21 | n | + | n | u | n
COCCCNC(=O)CN(c1cc([N+](=O)[O-])ccc1OC)S(C)(=O)=O | n | n | n | n | n
Cc1ccc(-c2nnc3n2N=C(c2ccc(Br)cc2)CS3)cc1 | n | n | n | n | n
CC1CCN(C(=O)CSc2nc(N)c3c4c(sc3n2)CN(C)CC4)CC1 | n | n | n | n | n
O=C1CC(c2cc(F)ccc2F)c2cc3c(cc2N1)CCC3 (centres undefined) | 14.4 | n | n | n | n
COc1cccc(C2=CC(c3cc(OC)ccc3OC)n3nnnc3N2)c1 (centres undefined) | 26.5 | n | n | n | n
COC(=O)c1c(C)oc2ccc(N(C(=O)c3ccncc3)S(=O)(=O)c3ccc4ccccc4c3)cc12 | 27 | n | n | n | n
COc1ccc2c(c1)C1CC(C)(NC(=O)C1S(=O)(=O)c1ccc(F)cc1)O2 (centres undefined) | n | n | n | n | n
O=S(=O)(NC1CC1)c1ccc(S(=O)(=O)N(Cc2ccccn2)C2CC2)cc1 | x | x | n | n | n
O=S(=O)(CCN1CCCCC1)Oc1ccc(Cl)cc1Cl | x | x | n | n | n
Cc1onc(-c2ccc(Cl)cc2Cl)c1-c1csc(N/N=C/c2ccccc2)n1 | x | x | n | x | n
O=C(CSc1nnc(CCc2nc3ccccc3[nH]2)n1-c1ccccc1)NCc1ccco1 | n | + | n | n | n
CC(C)(C)c1cc(C(=O)NCc2cc(F)cc3c2OCOC3)n(Cc2ccccc2)n1 | x | x | n | n | n
O=C(C1CCC(CNS(=O)(=O)c2cccc3cccnc23)CC1)N1CCc2ccccc21 (centres undefined) | n | + | x | u | n
Cc1ccc(CSc2nc3ccccc3cc2C=O)cc1 | 21.4 | n | n | n | n
CC1CCc2c(sc3nn[nH]c(=O)c23)C1 (centres undefined) | n | n | x | 4.2 | n
OC1(Cc2ccccc2)CCNCC1 | x | x | n | n | n
CC(=O)Cn1cnc2c(sc3nc(C)cc(C)c32)c1=O | x | x | n | n | n
COC(=O)c1sc(N2C(=O)c3oc4ccccc4c(=O)c3C2c2cccs2)nc1C (centres undefined) | n | + | n | n | n
Cc1ccc(-c2cc(C(F)F)n3ncc(C(=O)N4CCc5ccccc54)c3n2)cc1 | 11.3 | + | n | n | n
SMILES | MT stabilize HCS | Autophagy HCS | b-catenin transl | Ins promoter up | Dynein transport
Cc1ccc(S(=O)(=O)Oc2ccc(/C=C(/NC(=O)c3ccccc3)C(=O)NC(C)C(=O)O)cc2)cc1 (centres undefined) | n | n | n | n | n
COc1cc(N=Nc2cccc(S(N)(=O)=O)c2)c2ccccc2c1N | x | x | n | 5.9 | n
COc1ccc(N2CCN(/C(=N\S(=O)(=O)c3ccccc3)Nc3nc(C)cc(C)n3)CC2)cc1 | n | + | n | n | n
COc1ccc(-c2cnnc(N/N=C/c3ccc(-c4ccc([N+](=O)[O-])cc4)o3)n2)cc1 | 40 | n | 81 | n | n
Cn1c(=O)[nH]c(=O)c2c1nc(NC1CCCCC1)n2CC(=O)NC1CCCCC1 | n | + | x | n | n
COc1ccc2oc(-c3ccccc3[N+](=O)[O-])cc(=O)c2c1 | 16.0 | n | n | n | n
Cc1ccc(S(=O)(=O)N/N=C/c2ccc(O)c(O)c2)cc1[N+](=O)[O-] | n | n | n | n | n
Cc1ccc2nc(SCC(=O)Nc3cccc([N+](=O)[O-])c3)[nH]c2c1 | n | n | x | x | n
NC(=O)NC(CC(=O)NCCc1ccc(S(N)(=O)=O)cc1)c1ccccc1Cl (centres undefined) | x | x | n | n | n
COc1ccc(NC(=O)N(Cc2cc3cc(OC)ccc3[nH]c2=O)CC2CCCO2)cc1 (centres undefined) | n | n | n | n | n
Cc1cccc(N/C=C(\[N+](=O)[O-])S(=O)(=O)c2ccccc2)c1C | n | n | n | n | n
CCN1C(=O)/C(=C/c2ccc(N3CCCC3)cc2)NC1=S | n | + | n | 15.8 | n
CN(C(=O)COc1ccc(S(=O)(=O)N2CCOCC2)cc1[N+](=O)[O-])C1CCS(=O)(=O)C1 (centres undefined) | x | x | n | n | n
N#CC1=C(N)Oc2cc(N)ccc2C1C1CCCCC1 (centres undefined) | 46.2 | n | x | n | n
C=C(C(=O)O)C1CCC2(C)CCCC(C)(O)C2C1 (centres undefined) | x | x | n | n | n
COc1ccc2cc(CN(C(=O)Nc3ccccc3OC)C3CCCC3)c(=O)[nH]c2c1 | n | n | n | n | n
O=C(N/N=C/c1c[nH]c2ccccc12)c1cc(-c2ccc3ccccc3c2)n[nH]1 | 25.6 | n | 80.5 | n | n
Cc1noc(C)c1S(=O)(=O)N1CCC(C(=O)N2CCN(C3CCCC3)CC2)CC1 | n | n | n | 3.05 | n
COc1ccccc1CN1CCNC(=O)C1CC(=O)NCCOc1cccnc1 (centres undefined) | n | n | n | n | n
Cc1cccc(/C=N/NC(=O)c2cc3c(s2)-c2ccccc2CC3)c1 | 34 | n | n | n | n
COc1ccc(-c2nnc(SCC(=O)Nc3cc(C)on3)n2N)cc1OC | n | n | n | n | n
CCOc1ccc(S(=O)(=O)Nc2cccc(OC)c2)cc1 | 16 | n | x | n | n
O=C1C(=O)N(CCN2CCOCC2)C(c2cccnc2)/C1=C(/O)c1ccc(Cl)cc1 (centres undefined) | n | n | n | n | n
O=Cc1cc2ccccc2nc1SCc1ccc(Cl)cc1 | 28.4 | n | n | n | n
CCN(CC(=O)Nc1ccccc1SC)Cc1nc2ccccc2c(=O)[nH]1 | x | x | n | n | n
SMILES | MT stabilize HCS | Autophagy HCS | b-catenin transl | Ins promoter up | Dynein transport
CCN1/C(=C/c2ccc3ccccc3[n+]2CC)C=Cc2ccccc21 | n | + | x | u | n
CCN(CC)S(=O)(=O)c1cccc(C(=O)N/N=C/c2ccc([N+](=O)[O-])o2)c1 | n | n | n | n | n
O=C(c1cccc(S(=O)(=O)N2CCOCC2)c1)N1CCCCCC1 | n | + | n | n | n
COc1ccc(NC2=C(NCCO)C(=O)c3ccccc3C2=O)cc1 | 21.1 | n | n | n | n
Cc1ccc(-c2nc(C=Nc3ccc(O)cc3)c(O)o2)cc1 | n | n | n | n | n
COC(=O)c1ccccc1NC(=O)CSc1nc(-c2ccco2)cc(C(F)(F)F)n1 | 14 | n | n | n | n
CCCCNc1ncnc2c1cnn2-c1ccc(Cl)cc1 | 18 | n | n | n | n
COc1ccc(C(C[N+](=O)[O-])c2c(-c3ccccc3)cc3ccccn23)cc1 (centres undefined) | 28.8 | n | n | x | n
Cc1ccc(-c2cc(C(=O)N/N=C/c3c[nH]c4ccccc34)[nH]n2)cc1 | 17.1 | n | n | n | n
Cc1ccc(C2Oc3ccccc3C3=C2C(c2cccs2)n2ncnc2N3)cc1 (centres undefined) | 32 | n | n | n | n

Screening results from PubChem BioAssay.
